Stability and IC50 data for six compounds are collected here from ChEMBL document CHEMBL4392855, “Scaffold hopping of fused piperidine-type NK3 receptor antagonists to reduce environmental impact” (Bioorg Med Chem, 2019).

Usually IC50 stands for the point on the concentration scale where inhibition reaches its midpoint.

Data set [1] can be described thus: Photo-stability in 50 mM pH 7.4 phosphate buffer assessed as compound degradation at 30 uM under UV-light irradiation by HPLC analysis. The class given is physicochemical. The note with it: pH 7.4, 30 µM. A digest of the protocol:
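Compound at 30 μM in 50 mM phosphate buffer pH 7.4/EtOH 70:30 (0.1% DMSO) was exposed to a mercury xenon lamp (1500 W/m^2). Aliquots sampled at intervals were diluted 1:1 with MeCN and run on HPLC with 254 nm detection. Ratios were calculated from calibration curves.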

Data set [2] is described as follows: Photo-stability in 50 mM pH 7.4 phosphate buffer assessed as compound degradation at 30 uM exposed to xenon lamp irrational (> 325 nm) by HPLC analysis. The class given is physicochemical. The note with it: pH 7.4, 30 µM. A digest of the protocol:
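Compound at 30 μM in 50 mM phosphate buffer pH 7.4/EtOH 70:30 (0.1% DMSO) was irradiated with a xenon arc lamp (900 W/m^2), with filters cutting wavelengths below 325 nm. Aliquots taken at intervals were diluted with MeCN and analysed by HPLC with 254 nm UV detection. Remaining amounts were taken from calibration curves.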

Data set [3] deals with T1, Neuromedin-K receptor (Homo sapiens, UniProt P29371).
T1 sequence (P29371 whole entry): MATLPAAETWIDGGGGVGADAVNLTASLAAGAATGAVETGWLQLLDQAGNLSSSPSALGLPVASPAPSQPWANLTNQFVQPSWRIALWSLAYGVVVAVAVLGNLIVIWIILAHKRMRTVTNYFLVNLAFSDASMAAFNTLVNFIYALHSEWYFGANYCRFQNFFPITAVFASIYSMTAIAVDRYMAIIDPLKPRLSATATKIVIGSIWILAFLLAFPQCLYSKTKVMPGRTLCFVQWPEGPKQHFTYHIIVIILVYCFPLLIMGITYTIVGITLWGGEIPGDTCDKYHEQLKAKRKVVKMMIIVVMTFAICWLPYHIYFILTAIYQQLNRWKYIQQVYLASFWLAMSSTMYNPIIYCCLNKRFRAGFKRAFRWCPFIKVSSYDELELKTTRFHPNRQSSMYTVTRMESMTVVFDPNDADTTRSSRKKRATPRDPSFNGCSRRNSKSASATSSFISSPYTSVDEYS
The data set can be described thus: Antagonistic activity against NK3R (unknown origin) expressed in CHO cells assessed as inhibition of NKB-induced intracellular calcium flux under UV-light irradiation by Calcium 4 assay. The class given is functional, cell-based. (In general: Calcium assays in cells follow changes in intracellular calcium, usually with a dye or a luminescent sensor.)

The nature of data set [4]: Stability in pH 4 acetate buffer assessed as compound degradation at 30 uM by HPLC analysis. The class given is physicochemical. As to conditions: pH 4, 30 µM.
Data set [5] can be described thus: Stability in pH 7.4 phosphate buffer assessed as compound degradation at 30 uM by HPLC analysis. The class given is physicochemical. As to conditions: pH 7.4, 30 µM.
The nature of data set [6]: Stability in pH 10 carbonate buffer assessed as compound degradation at 30 uM by HPLC analysis. The class given is physicochemical. As to conditions: pH 10, 30 µM.
The nature of data set [7]: Stability in rat serum assessed as compound degradation at 50 uM by HPLC analysis. The class given is ADME, cell-free.
Data set [8] addresses T1, Neuromedin-K receptor. Put plainly: Antagonistic activity against NK3R (unknown origin) expressed in CHO cells assessed as inhibition of NKB-induced intracellular calcium flux by Calcium 4 assay. The class given is functional, cell-based.

In the case of `CC1c2noc(-c3ccc4ccccc4n3)c2CCN1C(=O)c1ccc(F)cc1` (stereo unspecified), the Stability result in data set [1] is recorded as “Unstable”; in data set [2], “Unstable”; in data set [4], “Stable”; in data set [5] it was “Stable”; in data set [6], “Stable”; in data set [7], “Stable”. The figures for the IC50 on Neuromedin-K receptor [3] and on Neuromedin-K receptor [8] were greater than 100 µM and 10.3 µM, respectively.
As to `C[C@@H]1c2noc(-c3ccc4ccccc4n3)c2CCN1C(=O)c1ccc(F)cc1`, the Stability result in data set [4], in data set [5], in data set [6] and in data set [7] was “Stable” throughout. Also, the concentration for half-maximal inhibition (IC50) at Neuromedin-K receptor [8] was 11.8 µM.
As to `C[C@@H]1c2nnc(-c3ccc4ccccc4n3)n2CCN1C(=O)c1ccc(F)cc1`, the Stability result in data set [1], in data set [4], in data set [5], in data set [6] and in data set [7] was “Stable” in each case. For the same compound, the IC50 at Neuromedin-K receptor [8] was determined as 0.26 µM.
As to `C[C@H]1c2noc(-c3ccc4ccccc4n3)c2CCN1C(=O)c1ccc(F)cc1`, the Stability entry in data set [4], in data set [5], in data set [6] and in data set [7] was “Stable” throughout. Further, on Neuromedin-K receptor [8], the IC50 came out at 13.7 µM.
For `CC1c2nnn(-c3ccc4ccccc4n3)c2CCN1C(=O)c1ccc(F)cc1` (stereo unspecified), the Stability result in data set [1], in data set [4], in data set [5], in data set [6] and in data set [7] was “Stable” in each case. In addition, on Neuromedin-K receptor [8], the IC50 was 4.1 µM.
Consider `CC1c2onc(-c3ccc4ccccc4n3)c2CCN1C(=O)c1ccc(F)cc1` (stereo unspecified), for which the Stability entry in data set [1], in data set [4], in data set [5], in data set [6] and in data set [7] was “Stable” throughout. The IC50 on Neuromedin-K receptor [8] was 8.2 µM.
